# Published values pooled from the literature.
# Compare with care: the assays were run in different laboratories. pEC50, pIC50, pKd, pKi: −log10 of the molar value.
# CES2: Cocaine esterase (CES2, Homo sapiens, UniProt O00748)
# SLC6A2: Sodium-dependent noradrenaline transporter (SLC6A2, Homo sapiens, UniProt P23975)
# Oprk1: Kappa-type opioid receptor (Oprk1, Mus musculus, UniProt P33534)
# FPR1: fMet-Leu-Phe receptor (FPR1, Homo sapiens, UniProt P21462)
Compound,target,read-out,action,technique,setting,measurement,value
COc1cc(Nc2c(C#N)cnc3cc(OCCCN4CCN(C)CC4)c(OC)cc23)c(Cl)cc1Cl,CES2,enzyme activity,inhibitor,fluorescence,with preincubation,pIC50,4.66
CCOC(=O)[C@@]12C[C@@H]1[C@@H](n1cnc3c(NC4CC4)nc(C#Cc4ccc(Cl)s4)nc31)[C@H](O)[C@@H]2O,SLC6A2,ligand displacement,,radioligand,,pKi,5.43
O=C1NC(=O)C(c2ccccc2)(c2ccccc2)N1,CES2,enzyme activity,inhibitor,fluorescence,with preincubation,pIC50,< 4.00
CC(C)[C@H](CN1CCc2ccccc2C1)NC(=O)c1c(Cl)cncc1Cl,Oprk1,ligand displacement,,radioligand,,pKi,4.90
CCOC(=O)[C@@]12C[C@@H]1[C@@H](n1cnc3c(NCc4cccc(Cl)c4)nc(C#Cc4ccc(Cl)s4)nc31)[C@H](O)[C@@H]2O,SLC6A2,ligand displacement,,radioligand,,pKi,5.92
CC(C)[C@@H](CN1CCc2ccccc2C1)NC(=O)c1cccc(-c2cccc(C#N)c2)c1,Oprk1,ligand displacement,,radioligand,,pKi,5.67
CCn1c(=O)[nH]c2cc(C(=O)NC(c3ccc(F)cc3)c3cnn(C)c3)ccc2c1=O (stereo not shown),"WD repeat-containing protein 91 (Homo sapiens, UniProt A4D1P6)",binding,,SPR,,pKd,5.52
COc1cc2c(cc1OC)C(=O)/C(=C/c1ccc(C)c(C)c1)C2,CES2,enzyme activity,inhibitor,fluorescence,with preincubation,pIC50,< 4.00
CCCC[C@H](NC(C)=O)C(=O)N[C@H]1CC(=O)NCCCC[C@@H](C(=O)N[C@@H](C(=O)N2CCC[C@@H]2C(N)=O)C(C)C)NC(=O)[C@H](Cc2c[nH]c3ccccc23)NC(=O)[C@H](CCCN=C(N)N)NC(=O)[C@@H](Cc2ccc3ccccc3c2)NC(=O)[C@@H]2CCCN2C1=O,"Melanocortin receptor 4 (MC4R, Homo sapiens, UniProt P32245)",cAMP,agonist,,,pEC50,< 6.00
COc1cc([C@@H]2c3cc4c(cc3[C@@H](O[C@@H]3O[C@@H]5CO[C@@H](C)O[C@H]5[C@H](O)[C@H]3O)[C@H]3COC(=O)[C@H]23)OCO4)cc(OC)c1O,CES2,enzyme activity,inhibitor,fluorescence,with preincubation,pIC50,< 4.00
N#Cc1ccc(C[C@H](Nc2nnc(-c3cccc(F)c3)o2)C(=O)N2CCc3ccccc32)cc1,FPR1,calcium signal,agonist,,,pEC50,4.52
CCOC(=O)[C@@]12C[C@@H]1[C@@H](n1ccc3c(NCCCCc4ccccc4)nc(C#Cc4ccccc4)nc31)[C@H](O)[C@@H]2O,SLC6A2,ligand displacement,,radioligand,,pKi,5.82
CC(=O)[C@H]1CC[C@H]2[C@@H]3CC=C4C[C@@H](O)CC[C@]4(C)[C@H]3CC[C@]12C,CES2,enzyme activity,inhibitor,fluorescence,with preincubation,pIC50,< 4.00
O=C(CCNC(=O)CNC(=O)CC(c1ccccc1)(c1ccccc1)c1ccccc1)NC[C@H]1CCCN(Cc2ccc(F)cc2)C1,"Muscarinic acetylcholine receptor M5 (CHRM5, Homo sapiens, UniProt P08912)",ligand displacement,,radioligand,cell membranes,pIC50,4.71
CC(C)[C@@H](CN1CCc2ccccc2C1)NC(=O)c1ccc([N+](=O)[O-])s1,Oprk1,ligand displacement,,radioligand,,pKi,5.04
OC[C@@]12C[C@@H]1[C@@H](n1cnc3c(NCCCCCCc4ccccc4)nc(I)nc31)[C@H](O)[C@@H]2O,SLC6A2,ligand displacement,,radioligand,,pKi,5.85
COc1cc2c(cc1OC)C(=O)/C(=C/C1CCCC1)C2,CES2,enzyme activity,inhibitor,fluorescence,with preincubation,pIC50,5.20
CCOC(=O)[C@@]12C[C@@H]1[C@@H](n1ccc3c(NCCCCCc4ccccc4)nc(C#Cc4ccccc4)nc31)[C@H](O)[C@@H]2O,SLC6A2,ligand displacement,,radioligand,,pKi,6.33
N#Cc1ccc(C[C@H](NC(=O)c2cc3ccc(F)cc3[nH]2)C(=O)N2CCc3ccccc32)cc1,FPR1,calcium signal,agonist,,,pEC50,4.64
